Here are results for one molecule from ChEMBL document CHEMBL4371095, “Triazole-Based Inhibitors of the Wnt/β-Catenin Signaling Pathway Improve Glucose and Lipid Metabolisms in Diet-Induced Obese Mice” (J Med Chem, 2019).

Active and inactive are the calls of the source. The rule behind the calls is not given here.

The half-life is how long it takes for the measured level to halve. For orientation: bioavailability means dose-corrected exposure relative to a reference, in per cent. Read a low bioavailability as little systemic uptake. As usually defined, the IC50 is the concentration that inhibits the measured activity by half. Read a low IC50 as higher potency.

The test system of data set [1] is Mus musculus. The experiment in a line: Decrease in serum cholesterol level in high fat diet fed C57BL/6J mouse at 40 mg/kg, ip administered every 2 days for 11 weeks. Type of data set: functional, organism-based. The gist of the method: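 Male mice, 8 weeks old, 24–27 g, given a 45% kcal fat diet for 6 weeks, then dosed i.p. every 2 days in corn oil vehicle with the diet continued. Sacrifice was about 24 h after the last dose. Liver was examined by H&E. Liver and serum triglyceride were measured by kit. Serum chemistry was included, and liver/body weight ratio was calculated.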

The nature of data set [2]: Toxicity in high fat diet fed C57BL/6J mouse assessed as serum creatinine level at 40 mg/kg, ip administered every 2 days for 11 weeks by Jaffe's reaction analysis (reference value: 0.3 +/- 0.02 mg/dl). To be noted: in vivo. It counts as organism-based.
Data set [3] has as its system Mus musculus. Put plainly: Effect on hepatic G6pase mRNA level in normal chow diet fed C57BL/6J mouse at 40 mg/kg, ip administered every 2 days for 11 weeks by qPCR analysis. Type of data set: ADME, organism-based. To be noted: in vivo. The gist of the method:
(§1)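 Male mice, 8 weeks old, kept on normal chow throughout and dosed i.p. every 2 days in corn oil vehicle for 11 weeks. Body weight gain, liver/body weight ratio, and liver mRNA of the indicated genes were measured at sacrifice; mean ± SEM, n = 5 per group where stated.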
(In qPCR the cycle at which signal appears reflects the starting amount.)

Data set [4] concerns Mus musculus. The experiment in a line: Effect on hepatic Glp1 mRNA level in normal chow diet fed C57BL/6J mouse at 40 mg/kg, ip administered every 2 days for 11 weeks by qPCR analysis. Type of data set: ADME, organism-based. To be noted: in vivo. The essentials:
as §1

The subject of data set [5] is HEK293. The experiment in a line: Inhibition of Wnt/beta-catenin signaling (unknown origin) expressed in HEK293 cells assessed as increase in GSK3beta binding to beta-catenin after 12 hrs by immunoprecipitation method. Type of data set: cell-based. To be noted: Homo sapiens.
Data set [6] is described as follows: Toxicity in normal chow diet fed C57BL/6J mouse assessed as serum cholesterol level at 40 mg/kg, ip administered every 2 days for 11 weeks (reference value: 183 +/- 16.6 mg/dl). Type of data set: organism-based. The note with it: in vivo.
Data set [7] deals with Mus musculus. The experiment in a line: Effect on hepatic ACAT2 mRNA level in normal chow diet fed C57BL/6J mouse at 40 mg/kg, ip administered every 2 days for 11 weeks by qPCR analysis. Type of data set: ADME, organism-based. The note with it: in vivo. The gist of the method:
as §1

In data set [8] the test system is Mus musculus. The experiment in a line: Decrease in hepatic G6pase mRNA level in high fat diet fed C57BL/6J mouse at 40 mg/kg, ip administered every 2 days for 11 weeks by qPCR analysis. Type of data set: functional, organism-based. The gist of the method:
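Male mice, 8 weeks old, fed a 45% kcal fat diet for 6 weeks, then dosed i.p. every 2 days in corn oil vehicle for 11 weeks. Liver mRNA of the indicated genes was quantified at sacrifice; mean ± SEM, n = 5 per group.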

Data set [9] in a line: Half life in mouse at 10 mg/kg, po or 10 mg/kg, iv administered as single dose by LC-MS analysis. It counts as ADME, organism-based. The note with it: in vivo. The gist of the method: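 Compound was dissolved at 1 mg/ml in 10% Kolliphor EL and 10% polyethylene glycol in saline. Ten mice were split into intravenous and oral groups and given a single 10 mg/kg dose. Tail-vein blood was sampled at several time points and analysed by LC/MS/MS.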

The nature of data set [10]: Toxicity in normal chow diet fed C57BL/6J mouse assessed as serum LDH level at 40 mg/kg, ip administered every 2 days for 11 weeks (reference value: 324 +/- 63.5 U/L). To be noted: in vivo. Type of data set: organism-based.
Another data set addresses Axin-1 (Homo sapiens) (UniProt O15169). Put plainly: Stabilization of Axin1 in human HuH7 cells assessed as decrease in lipid accumulation at 5 uM after 36 hrs by nile red staining based fluorescence microscopic method. It counts as cell-based. The essentials:
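Huh7 cells on collagen I-coated coverslips were treated with 5 μM compound for 36 h, then with 200 μM sodium oleate for a further 12–16 h. Cells were stained with 1 μM Nile red in HBSS for 10 min at 37 °C in the dark and imaged by fluorescence microscopy at 552/636 nm.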

Data set [11] in a line: Oral bioavailability in mouse at 10 mg/kg administered as single dose by LC-MS analysis. Type of data set: ADME, organism-based. The note with it: in vivo.
Data set [12] concerns Mus musculus. The experiment in a line: Antidiabetic activity in high fat diet fed C57BL/6J mouse assessed as improvement in glucose tolerance at 40 mg/kg, ip administered every 2 days for 11 weeks followed by glucose-challenge and measured up to 120 mins by IPGTT. It counts as functional, organism-based. The gist of the method:
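Male mice, 8 weeks old, fed a 45% kcal fat diet for 6 weeks, then dosed i.p. every 2 days in corn oil vehicle alongside the continued diet. IPGTT was done before and at the end of treatment: 6–8 h fast, then glucose 2 g/kg i.p. in saline. Tail-vein blood glucose was read by glucometer over time, and AUC was derived; mean ± SEM, n = 5 per group.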

A short description of data set [13]: Inhibition of Wnt/beta-catenin signaling (unknown origin) expressed in HEK293 cells harboring GSK3B siRNA after 24 hrs by luciferase reporter gene assay. Type of data set: cell-based. The note with it: Homo sapiens, HEK293, 24 h.
The nature of data set [14]: Toxicity in high fat diet fed C57BL/6J mouse assessed as serum alkaline phosphatase level at 40 mg/kg, ip administered every 2 days for 11 weeks (reference value: 58.3 +/- 3.8 U/L). Type of data set: organism-based. The note with it: in vivo.
Data set [15] can be described thus: Toxicity in normal chow diet fed C57BL/6J mouse assessed as serum alkaline phosphatase level at 40 mg/kg, ip administered every 2 days for 11 weeks (reference value: 66.5 +/- 1.8 U/L). To be noted: in vivo. Type of data set: organism-based.
The nature of data set [16]: Toxicity in normal chow diet fed C57BL/6J mouse assessed as serum triglyceride level at 40 mg/kg, ip administered every 2 days for 11 weeks (reference value: 69 +/- 2.5 mg/dl). It counts as organism-based. The note with it: in vivo.
The subject of data set [17] is Mus musculus. The experiment in a line: Effect on hepatic SREBP1 mRNA level in normal chow diet fed C57BL/6J mouse at 40 mg/kg, ip administered every 2 days for 11 weeks by qPCR analysis. Type of data set: ADME, organism-based. The note with it: in vivo. The essentials:
as §1

Data set [18] concerns HEK293. Put plainly: Inhibition of Wnt3a activated Wnt/beta-catenin/Axin signaling (unknown origin) expressed in HEK293 cells assessed as stabilization of Axin1 protein at 1 to 10 uM after 2 hrs by Western blot method. Type of data set: cell-based. The note with it: Homo sapiens. The essentials: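 HEK293 cells stimulated with WNT3a were treated with compound for 2 h. Cells were lysed in 10 mM HEPES, 100 μM EDTA, 10 mM KCl, 0.5% NP40, protein was quantified by BCA, and β-catenin and Axin1 were resolved on 10% SDS-PAGE and immunoblotted.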
(In general: In western blotting, separated proteins are transferred to a membrane and probed.)

The test system of data set [19] is HEK293. Put plainly: Inhibition of Wnt/beta-catenin/Axin signaling (unknown origin) expressed in HEK293 cells assessed as decrease in CycD1 mRNA level after 48 hrs by qPCR analysis. It counts as cell-based. To be noted: Homo sapiens. The gist of the method:
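HEK293 cells were treated with compound for 48 h, harvested in TRIzol, and Wnt target gene mRNA was quantified by qPCR.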

Data set [20] is described as follows: Toxicity in high fat diet fed C57BL/6J mouse assessed as serum cholesterol level at 40 mg/kg, ip administered every 2 days for 11 weeks (reference value: 316 +/- 25 mg/dl). Type of data set: organism-based. The note with it: in vivo.
Data set [21] concerns Mus musculus. The experiment in a line: Effect on liver weight adjusted by body weight gain in normal chow diet fed C57BL/6J mouse at 40 mg/kg, ip administered every 2 days for 11 weeks. It counts as ADME, organism-based. The note with it: in vivo. The gist of the method: as §1
The species entered for data set [22] is Mus musculus. Put plainly: Inhibition of Wnt/beta-catenin/Axin signaling in mouse hepatocytes assessed as decrease in FASN mRNA level at 5 uM by qPCR analysis. Type of data set: cell-based. The gist of the method:
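Normal mouse hepatocytes were treated with 5 μM compound, and lipogenic and gluconeogenic gene mRNA was measured by qPCR; mean ± S.D. of triplicates.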

In data set [23] the test system is Mus musculus. The experiment in a line: Effect on hepatic PEPCK mRNA level in normal chow diet fed C57BL/6J mouse at 40 mg/kg, ip administered every 2 days for 11 weeks by qPCR analysis. To be noted: in vivo. It counts as ADME, organism-based. The gist of the method:
as §1

Sequence of Axin-1 (Homo sapiens) (O15169 whole entry): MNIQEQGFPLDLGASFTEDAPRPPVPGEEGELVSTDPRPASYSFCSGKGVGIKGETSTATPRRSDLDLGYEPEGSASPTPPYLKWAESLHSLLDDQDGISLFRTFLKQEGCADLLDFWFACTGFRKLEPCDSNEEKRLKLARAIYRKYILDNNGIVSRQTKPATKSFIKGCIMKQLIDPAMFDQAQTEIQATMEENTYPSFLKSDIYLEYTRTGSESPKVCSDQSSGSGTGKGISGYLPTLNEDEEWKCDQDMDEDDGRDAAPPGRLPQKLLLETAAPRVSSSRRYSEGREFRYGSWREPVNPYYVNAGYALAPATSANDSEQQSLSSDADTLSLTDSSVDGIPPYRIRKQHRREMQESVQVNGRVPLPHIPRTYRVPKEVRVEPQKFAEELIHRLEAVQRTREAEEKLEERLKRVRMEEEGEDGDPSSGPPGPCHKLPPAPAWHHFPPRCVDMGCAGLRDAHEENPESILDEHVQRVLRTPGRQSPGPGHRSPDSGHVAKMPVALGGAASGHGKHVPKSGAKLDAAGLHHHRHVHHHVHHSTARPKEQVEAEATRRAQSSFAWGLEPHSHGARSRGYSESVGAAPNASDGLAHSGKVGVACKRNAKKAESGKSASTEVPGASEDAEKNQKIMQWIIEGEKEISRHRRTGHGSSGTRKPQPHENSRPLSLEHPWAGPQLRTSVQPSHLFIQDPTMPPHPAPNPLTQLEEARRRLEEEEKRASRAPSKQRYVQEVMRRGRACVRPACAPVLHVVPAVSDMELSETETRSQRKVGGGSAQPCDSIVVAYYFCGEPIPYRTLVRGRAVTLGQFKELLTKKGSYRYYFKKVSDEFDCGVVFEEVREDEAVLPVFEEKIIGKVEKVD

As for `Cc1ccccc1-n1nnc(C(=O)Nc2ccc3ccccc3n2)c1C`, the result in the data set with Mus musculus [1], with Mus musculus [8], at Axin-1 (Homo sapiens) and with Mus musculus [12] was Active. Further, the Activity was 0.2 mg/dL in data set [2]; “Non-Toxic” in the data set on Mus musculus [3]; “Non-Toxic” in the data set with Mus musculus [4]; 194 mg/dL in [6]; “Non-Toxic” with Mus musculus [7]; 190 U/L in data set [10]. Further, the Activity in data set [14] is 51 U/L; in [15], 57.5 U/L; in data set [16], 55 mg/dL; in the data set with Mus musculus [17], “Non-Toxic”; in data set [20] it was 223 mg/dL; in the data set with Mus musculus [21], “Non-Toxic”. For the same molecule, the Activity result in the data set with Mus musculus [23] is listed as “Non-Toxic”. Besides, the inhibition result with HEK293 [5], with HEK293 [18], in the data set with HEK293 [19] and in the data set filed under Mus musculus [22] was “Active” in each case. Also, the half-life in [9] was in the range of 2.8 to 3.3 h. In [11], the bioavailability stood at 21%. The IC50 in data set [13] came to 34 nM.
